By ED50 is commonly meant the dose that gives a 50% effect, or the effect in half of the subjects. For orientation: LD50 means the dose at which mortality reaches 50%.

Results on nine compounds are retold here after ChEMBL document CHEMBL1121825, “A potent, new, sedative--hypnotic agent: 5,7-dihydro-5,5,7,7-tetramethyl-3-(3-nitrophenyl)furo[3,4-e]-as-triazine 4-oxide” (J Med Chem, 1981).

Data set [1] has as its system Mus musculus. Put plainly: Ability to reinduce anesthesia in mice as a measure of in vivo sedative-hypnotic activity. It is filed as functional. The gist of the method: (§1)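 Male Royal Hart mice (20–25 g) were anesthetized with hexobarbital 70.0 mg/kg iv. While they were regaining the righting reflex, compound was given ip. Reinduction was scored as loss of righting reflex for 10 min. ED50 (mg/kg) is the dose reinducing anesthesia in 50% of mice, estimated by probit analysis (Miller–Tainter).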

Data set [2] deals with Mus musculus. Put plainly: Tested for ability to reinduce anesthesia in mice when administered intraperitoneally as a measure of in vivo sedative-hypnotic activity; D represents Toxic. It is filed as functional, organism-based. The gist of the method:
as §1

The test system of data set [3] is Felis catus. Kind of data set: Tested to induce segmental reflexes in cat when given at a dose of 1-4 mg/Kg intravenously; Caused respiratory failure and death. The class given is organism-based. Conditions: in vivo, iv. The method, boiled down:
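Chloralose-anaesthetised intact cats. The monosynaptic patellar reflex was evoked by solenoid-hammer tendon tap and the knee jerk recorded. The polysynaptic flexor reflex was recorded as tibialis anticus contraction on electrical popliteal nerve stimulation.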

The subject of data set [4] is Monkey. Put plainly: Tested for its activity towards cebus monkey sleep relative to methaqualone at 3-9 hours of duration; 4-64 times potent. The class given is functional.
Data set [5] concerns Monkey. Put plainly: Sleep latency in cebus monkey sleep was determined; shortened (65-85% at the threshold sleep-inducing dose). It is filed as functional.
In data set [6] the test system is Mus musculus. Kind of data set: Compound was tested for mortality in mice when administered intravenously. Conditions: iv. It is filed as functional.
Data set [7] relates to Mus musculus. Kind of data set: Ataxia effect in mice when the compound was administered ip. The class given is functional. The gist of the method:
(§2)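 Modified Irwin behavioral screen in male Royal Hart mice (20–25 g), dosed ip or orally, observed for 2 h after dosing. ED50 (mg/kg) estimated by probit analysis (Miller–Tainter), or evaluation at the highest nontoxic dose used. At least 20 animals per drug; ± SE.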

Data set [8] concerns Mus musculus. Kind of data set: Ataxia effect in mice when the compound was administered po. The class given is functional. The gist of the method:
as §2

For data set [9], the system named is Mus musculus. Put plainly: Compound was tested for rotarod motor coordination in mice when administered intravenously. The class given is functional. To be noted: iv. In general terms: Falling from the rotarod earlier than controls is read as motor impairment.
Data set [10] relates to Mus musculus. Put plainly: Compound was tested for rotarod motor coordination in mice when administered perorally. It is filed as functional. To be noted: po. The method, boiled down:
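Modified Dunham–Miya rotarod test. Groups of five male Royal Hart mice (20–25 g) were trained on a 15 rpm corrugated rod for 60–90 s, then retested 30 and 60 min after drug or saline (ip or oral). Percent change in riding time versus controls; ED50 is the dose giving a 50% decrease, by probit analysis.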

Data set [11] relates to Mus musculus. Put plainly: Compound was tested for tonic convulsions when administered intraperitoneally. Conditions: ip. It is filed as functional. The gist of the method: (§3)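 Groups of five male Royal Hart mice (20–25 g) received test drug ip or orally 1 h before seizure induction with SaH 41-178 (50.0 mg/kg ip). ED50 is the dose preventing tonic convulsions or death in 50% of animals, by probit analysis.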

Data set [12] concerns Mus musculus. Put plainly: Reinduction of anesthesia in mice when administered perorally was tested. It is filed as functional. Conditions: po.
The test system of data set [13] is Mus musculus. Put plainly: Righting reflex effect in mice when the compound was administered intraperitoneally. Conditions: ip. It is filed as functional. The gist of the method:
as §2

The subject of data set [14] is Mus musculus. Kind of data set: Hypomotility effect in mice when the compound was administered intraperitoneally. The class given is functional. To be noted: ip. The gist of the method:
as §2

Data set [15] deals with Mus musculus. Kind of data set: Prehensile effect in mice when the compound was administered intravenously. To be noted: iv. It is filed as functional.
Data set [16] deals with Mus musculus. Kind of data set: Prehensile effect in mice when the compound was administered perorally. The class given is functional. Conditions: po. The gist of the method:
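Oral dosing of male Royal Hart mice (20–25 g), scored by a modified Irwin behavioural screen. ED50 (mg/kg) estimated by probit analysis; at least 20 animals per drug.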

Data set [17] is described as follows: Acute toxicity in mice after 2 hours administration ip. To be noted: mouse, in vivo. The class given is organism-based. The gist of the method:
(§4)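 Male Royal Hart mice (20–25 g) dosed intraperitoneally or orally; deaths scored at 2 h and 72 h. LD50 (mg/kg) estimated by probit analysis (Miller–Tainter), with at least 20 animals per drug.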

Data set [18] is described as follows: Acute toxicity in mice after 2 hours administration perorally. It is filed as organism-based. To be noted: mouse, in vivo, po. The method, boiled down:
as §4

The nature of data set [19]: Acute toxicity in mice after 72 hours administration ip. It is filed as organism-based. To be noted: mouse, in vivo. The gist of the method: as §4
The nature of data set [20]: Acute toxicity in mice after 72 hours administration perorally. It is filed as organism-based. Conditions: mouse, in vivo, po. The method, boiled down:
as §4

A short description of data set [21]: Acute toxicity in rats after 2 hours of administration perorally. The class given is organism-based. To be noted: rat, in vivo, po. The gist of the method:
(§5)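 Male Wistar rats (130–160 g) dosed orally; lethality read at 2 h and 72 h. LD50 (mg/kg) derived by probit analysis (Miller–Tainter), using a minimum of 20 animals per drug.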

Data set [22] in a line: Acute toxicity in rats after 72 hours of administration perorally. The class given is organism-based. Conditions: rat, in vivo, po. The method, boiled down:
as §5

Data set [23] has as its system Mus musculus. Kind of data set: Righting reflex effect in mice when the compound was administered perorally. The class given is functional. Conditions: po. The gist of the method:
as §2

Data set [24] relates to Mus musculus. Put plainly: Compound was tested for tonic convulsions when administered perorally. Conditions: po. The class given is functional. The gist of the method:
as §3

Data set [25] concerns Rattus norvegicus. Put plainly: Hypomotility effect in rats when administered perorally. Conditions: po.
The subject of data set [26] is Rattus norvegicus. Kind of data set: Ataxia effect in rats when the compound was administered perorally. To be noted: po.
Data set [27] deals with Rattus norvegicus. Kind of data set: Righting reflex effect in rats when the compound was administered perorally. To be noted: po.

Structures are written as SMILES. A value given as a limit tells only on which side of the number the result lay.

`CC1(C)CSCC(C)(C)c2nc(-c3ccccc3)nnc21` registered an ED50 in data set [1] of 31.3 mg/kg.

As to `CCOC(=O)c1nnc(-c2ccccn2)nc1O`, the 50% effective dose (ED50) result in data set [2] is “Toxic”.

In data set [1], `CC1(C)OC(C)(C)c2c1nnc(-c1cccc(C(F)(F)F)c1)[n+]2[O-]` gave an ED50 of 66.7 mg/kg.

As to `CCCc1nc(-c2ccccn2)nnc1C`, the ED50 entry in data set [2] is “Toxic”.

For the compound `CC1(C)Cc2nnc(-c3ccccc3)[n+]([O-])c2C(C)(C)O1`, the 50% effect level in [1] (ED50) was put at a dose of 122 mg/kg.

Compound `CC1(C)OC(C)(C)c2nc(-c3cnccn3)nnc21` returned a 50% effective dose (ED50) in data set [1] of 100 mg/kg.

Take `CC1(C)OC(C)(C)c2c1nnc(-c1cccc([N+](=O)[O-])c1)[n+]2[O-]`: the Activity result in data set [3] was “Caused respiratory failure and death”. In [4], the Relative potency was determined as 4. Also, in [5], the Sleep latency was 65%. For the same compound, the ED50 in [6] is 54 mg/kg; in data set [7], 130 mg/kg; in data set [8], 39 mg/kg; in data set [9] it was 51 mg/kg; in data set [10], over 1000 mg/kg; in [1], 72 mg/kg. Also, the ED50 in data set [11] was 54 mg/kg; in data set [12], 72 mg/kg; in data set [13], 123 mg/kg; in [14], 50 mg/kg; in data set [15], 125 mg/kg; in data set [16], 54 mg/kg. Further, the ED50 was 55 mg/kg in data set [23]; over 1000 mg/kg in data set [24]; 37 mg/kg in data set [25]; 39 mg/kg in [26]; 118 mg/kg in [27]. Also, the LD50 at 2 h in data set [17] was over 400 mg/kg; in data set [18], over 400 mg/kg; in [21], over 800 mg/kg. For the same compound, the LD50 at 72 h is over 235 mg/kg in data set [19], over 400 mg/kg in [20] and over 800 mg/kg in data set [22].

For `CC1(C)OC(C)(C)c2nc(-c3cccc([N+](=O)[O-])c3)nnc21`, it took a dose of 68.8 mg/kg to reach the 50% effect level in data set [1] (ED50).

`CC1(C)OC(C)(C)c2nc(-c3ccccc3)nnc21`: in data set [1], the ED50 is 167 mg/kg.
